15 compounds from ChEMBL document CHEMBL1139374, “Multivalent scaffolds for affinity maturation of small molecule cell surface binders and their application to prostate tumor targeting” (J Med Chem, 2009) can be followed below.

The structures appear in SMILES notation. Active and inactive are the calls of the source. The calls are words filed in the database; no cut-off is given here.

Test [1] addresses T1, Glutamate carboxypeptidase 2 (Homo sapiens, UniProt Q04609). Description: Binding affinity to PSMA in human LNCaP cells assessed as cell surface binding in presence of 100% calf serum. Format: cell-based. The essentials:
(§1)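 Live-cell homologous competition; cells grown in RPMI 1640 with 10% FBS at 37°C and 5% CO2. Cells washed twice in ice-cold TBS pH 7.4, then held 20 min at 4°C with 0.02 MBq 99mTc-labeled tracer, with or without test compound, in TBS, PBS or 100% calf serum. Washed three times in TBS, gamma-counted, affinity taken from curve fit; mean ± S.D.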

The target in test [2] is T1, Glutamate carboxypeptidase 2. Description: Binding affinity to PSMA in human LNCaP cells assessed as cell surface binding in Tris-buffered saline buffer. The class given is cell-based. Put shortly: (§2)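 Cells washed twice in ice-cold TBS pH 7.4, then held 20 min at 4°C with 0.02 MBq 99mTc-labeled tracer, with or without test compound, in TBS, PBS or 100% calf serum. Washed three times in TBS, gamma-counted, affinity taken from curve fit; mean ± S.D.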

For test [3] the target is unchanged. Description: Binding affinity to PSMA in human LNCaP cells assessed as cell surface binding in phosphate-buffered saline buffer. Format: cell-based. Put shortly:
as §1

For test [4] the target is unchanged. Kind of test: Binding affinity to PSMA in human PC3 cells assessed as cell surface binding in Tris-buffered saline buffer. Format: cell-based. Particulars: for Activity: PC-3. Put shortly:
as §2

Test [5] has the same target. Kind of test: Binding affinity to PSMA in human PC3 cells assessed as cell surface binding in phosphate-buffered saline buffer. The class given is cell-based. The essentials:
as §1

Test [6] has the same target. Kind of test: Binding affinity to PSMA in human PC3 cells assessed as cell surface binding in presence of 100% calf serum. The class given is cell-based, PC-3. The essentials: as §1
Target sequence in this assay (Q04609 whole entry): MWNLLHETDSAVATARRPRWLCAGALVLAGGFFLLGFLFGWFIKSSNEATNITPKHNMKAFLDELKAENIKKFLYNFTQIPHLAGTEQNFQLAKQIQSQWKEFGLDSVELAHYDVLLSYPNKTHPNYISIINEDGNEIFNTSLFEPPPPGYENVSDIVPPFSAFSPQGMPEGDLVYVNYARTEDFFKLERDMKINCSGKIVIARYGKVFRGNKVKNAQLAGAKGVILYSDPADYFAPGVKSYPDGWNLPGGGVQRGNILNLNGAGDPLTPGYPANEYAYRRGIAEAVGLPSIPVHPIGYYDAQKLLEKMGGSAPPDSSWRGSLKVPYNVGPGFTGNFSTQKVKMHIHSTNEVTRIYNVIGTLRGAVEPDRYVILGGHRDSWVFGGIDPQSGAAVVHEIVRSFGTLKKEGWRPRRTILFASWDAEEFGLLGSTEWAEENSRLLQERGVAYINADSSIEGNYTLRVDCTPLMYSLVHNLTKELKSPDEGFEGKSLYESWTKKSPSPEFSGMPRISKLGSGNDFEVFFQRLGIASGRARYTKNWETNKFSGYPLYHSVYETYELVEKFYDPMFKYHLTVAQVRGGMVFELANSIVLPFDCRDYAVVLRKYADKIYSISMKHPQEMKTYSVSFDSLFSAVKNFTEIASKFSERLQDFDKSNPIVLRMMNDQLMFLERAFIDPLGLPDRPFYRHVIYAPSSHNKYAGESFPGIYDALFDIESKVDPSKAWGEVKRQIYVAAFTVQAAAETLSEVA
Test [7] has the same target. Kind of test: Binding affinity to PSMA in living human LNCaP cells assessed as cell surface binding at 2 uM in presence of 100% calf serum by NIR fluorescence imaging. The class given is cell-based. The essentials: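 Exponentially growing LNCaP cells at 75% confluence on glass coverslips, exposed to 2 μM compound in 0.2 mL 100% calf serum for 20 min at room temperature. Washed three times in serum, fixed in 2% paraformaldehyde 10 min, permeabilized with PBS-0.1% Tween-20 and mounted. Phase-contrast and NIR images taken on a four-channel NIR fluorescence microscope at identical exposure and normalization.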
Target sequence in this assay (Q04609 whole entry, looked up): as the sequence (Q04609 whole entry) above

What is called Kd is the constant that tells how readily two partners part at equilibrium. As to `CC1(C)C(/C=C/C2=C(Oc3ccc(S(=O)(=O)O)cc3)C(=C/C=C3/N(CCCCS(=O)(=O)O)c4ccc(S(=O)(=O)[O-])cc4C3(C)C)/CCC2)=[N+](CCCCCC(=O)NCCCCCC(=O)NC23CC4(CCC=O)CC(CCC(=O)N[C@@H](CCP(=O)(O)CC(CCC(=O)O)C(=O)O)C(=O)O)(CC(CCC(=O)N[C@@H](CCP(=O)(O)CC(CCC(=O)O)C(=O)O)C(=O)O)(C4)C2)C3)c2ccc(S(=O)(=O)O)cc21` (stereo partly specified), the Kd came out at 1.7 nM in test [1], 1.3 nM in test [2] and 1.9 nM in test [3].

For `CC1(C)C(/C=C/C2=C(Oc3ccc(S(=O)(=O)O)cc3)C(=C/C=C3/N(CCCCS(=O)(=O)O)c4ccc(S(=O)(=O)O)cc4C3(C)C)/CCC2)=[N+](CCCCCC(=O)O)c2ccc(S(=O)(=O)[O-])cc21`, the outcome in test [2] and in test [4] was inactive.

For `CC1(C)C(/C=C/C2=C(Oc3ccc(S(=O)(=O)O)cc3)C(=C/C=C3/N(CCCCS(=O)(=O)O)c4ccc(S(=O)(=O)O)cc4C3(C)C)/CCC2)=[N+](CCCCCC(=O)N[C@@H](CCP(=O)(O)CC(CCC(=O)O)C(=O)O)C(=O)O)c2ccc(S(=O)(=O)[O-])cc21` (stereo partly specified), the outcome in test [1] and in test [3] was inactive.

Take `N[C@@H](CCP(=O)(O)CC(CCC(=O)O)C(=O)O)C(=O)O` (stereo partly specified): the outcome in test [1] and in test [3] was inactive. In addition, the Kd in test [2] stood at 10.5 nM.

For `CC1(C)C(/C=C/C2=C(Oc3ccc(S(=O)(=O)O)cc3)C(=C/C=C3/N(CCCCS(=O)(=O)O)c4ccc(S(=O)(=O)O)cc4C3(C)C)/CCC2)=[N+](CCCCCC(=O)NCCCCCC(=O)NC23CC4(CCC(=O)N[C@@H](CCP(=O)(O)CC(CCC(=O)O)C(=O)O)C(=O)O)CC(CCC(=O)N[C@@H](CCP(=O)(O)CC(CCC(=O)O)C(=O)O)C(=O)O)(CC(CCC(=O)N[C@@H](CCP(=O)(O)CC(CCC(=O)O)C(=O)O)C(=O)O)(C4)C2)C3)c2ccc(S(=O)(=O)[O-])cc21` (stereo partly specified), the Activity in test [1] amounted to 0.4 nM. Further, the Kd in test [2] and in test [3] was 0.5 nM in each case.

Take `NC12CC3(CCC(=O)O)CC(CCC(=O)O)(C1)CC(CCC(=O)O)(C2)C3`: the outcome in test [5] (PC-3), in test [2], in test [4] and in test [3] was inactive.

With `CC1(C)C(/C=C/C2=C(Oc3ccc(S(=O)(=O)[O-])cc3)C(=C/C=C3\N(CCCCS(=O)(=O)O)c4ccccc4C3(C)C)/CCC2)=[N+](CCCCCC(=O)NC23CC4(CCC(=O)O)CC(CCC(=O)O)(CC(CCC(=O)O)(C4)C2)C3)c2ccccc21`, the result in test [2] and in test [4] was inactive.

`CC(C)(C)OC(=O)NC12CC3(CCC(=O)N[C@@H](CCP(=O)(O)CC(CCC(=O)O)C(=O)O)C(=O)O)CC(CCC(=O)N[C@@H](CCP(=O)(O)CC(CCC(=O)O)C(=O)O)C(=O)O)(CC(CCC(=O)N[C@@H](CCP(=O)(O)CC(CCC(=O)O)C(=O)O)C(=O)O)(C3)C1)C2` (stereo partly specified): the Kd in test [5] was 0.3 nM; in test [2] it was 0.6 nM; in test [4] it was 0.2 nM; in test [6], 0.6 nM; in test [3], 0.8 nM. For the same compound, in test [1], the Activity is 0.9 nM.

Consider `CC1(C)C(/C=C/C2=C(Oc3ccc(S(=O)(=O)O)cc3)C(=C/C=C3/N(CCCCS(=O)(=O)O)c4ccc(S(=O)(=O)O)cc4C3(C)C)/CCC2)=[N+](CCCCCC(=O)NCCCCCC(=O)NC23CC4(CCC=O)CC(CCC=O)(CC(CCC(=O)N[C@@H](CCP(=O)(O)CC(CCC(=O)O)C(=O)O)C(=O)O)(C4)C2)C3)c2ccc(S(=O)(=O)[O-])cc21` (stereo partly specified), for which the outcome in test [1] and in test [3] was inactive.

For the compound `CC1(C)C(/C=C/C2=C(Oc3ccc(S(=O)(=O)[O-])cc3)C(=C/C=C3/N(CCCCS(=O)(=O)O)c4ccccc4C3(C)C)/CCC2)=[N+](CCCCCC(=O)O)c2ccccc21`, the Activity in test [7] was determined as 100%. Also, the result in test [2] and in test [4] was inactive.

As to `CC1(C)C(/C=C/C2=C(Oc3ccc(S(=O)(=O)O)cc3)C(=C/C=C3/N(CCCCS(=O)(=O)O)c4ccc(S(=O)(=O)[O-])cc4C3(C)C)/CCC2)=[N+](CCCCCC(=O)NCCCCCC(=O)NC23CC4(CCC=O)CC(CCC=O)(CC(CCC(=O)N[C@@H](CCP(=O)(O)CC(CCC(=O)O)C(=O)O)C(=O)O)(C4)C2)C3)c2ccc(S(=O)(=O)O)cc21` (stereo partly specified), the Kd in test [2] was found to be 5.4 nM.

Regarding `CC1(C)C(C=CC2=C(Oc3ccc(S(=O)(=O)O)cc3)/C(=C/C=C3/N(CCCCCC(=O)N[C@@H](CCP(=O)(O)CC(CCC(=O)O)C(=O)O)C(=O)O)c4ccc(S(=O)(=O)[O-])cc4C3(C)C)CCC2)=[N+](CCCCS(=O)(=O)O)c2ccc(S(=O)(=O)O)cc21` (stereo partly specified), the Kd in test [2] amounted to 3.6 nM.

As to `CC1(C)C(/C=C/C2=C(Oc3ccc(S(=O)(=O)[O-])cc3)C(=C/C=C3/Nc4ccccc4C3(C)C)/CCC2)=[N+](CCCCCC(=O)NC23CC4(CCC(=O)N[C@@H](CCP(=O)(O)CC(CCC(=O)O)C(=O)O)C(=O)O)CC(CCC(=O)N[C@@H](CCP(=O)(O)CC(CCC(=O)O)C(=O)O)C(=O)O)(CC(CCC(=O)N[C@@H](CCP(=O)(O)CC(CCC(=O)O)C(=O)O)C(=O)O)(C4)C2)C3)c2ccccc21` (stereo partly specified), the Activity in test [7] was determined as 100%. The figures for the Kd in test [1], in test [2] and in test [3] were 0.3 nM, 0.2 nM and 0.3 nM, respectively.

On to `CC1(C)C(/C=C/C2=C(Oc3ccc(S(=O)(=O)O)cc3)C(=C/C=C3/N(CCCCS(=O)(=O)O)c4ccc(S(=O)(=O)O)cc4C3(C)C)/CCC2)=[N+](CCCCCC(=O)NCCCCCC(=O)NC23CC4(CCC(=O)O)CC(CCC(=O)O)(CC(CCC(=O)O)(C4)C2)C3)c2ccc(S(=O)(=O)[O-])cc21`, for which the outcome in test [2] and in test [4] was inactive.

With `CC(C)(C)OC(=O)NCCCCCC(=O)NC12CC3(CCC(=O)N[C@@H](CCP(=O)(O)CC(CCC(=O)O)C(=O)O)C(=O)O)CC(CCC(=O)N[C@@H](CCP(=O)(O)CC(CCC(=O)O)C(=O)O)C(=O)O)(CC(CCC(=O)N[C@@H](CCP(=O)(O)CC(CCC(=O)O)C(=O)O)C(=O)O)(C3)C1)C2` (stereo partly specified), the Kd in test [1] stood at 0.7 nM; in test [2], 0.4 nM; in test [3], 0.5 nM.
